Experimental data of several laboratories.

SMILES	host	matrix	route	dose	notes	half-life
Cc1ccc(CCC(=O)Nc2nnc(S(N)(=O)=O)s2)cc1	male BALB/c mouse	plasma	oral	20 mg/kg	–	4.64 h
Cc1cc(-c2ccnc3[nH]cc(F)c23)cc(F)c1[C@@]1(O)[C@H](C)CN(C(=O)CN)C[C@@H]1C	male CD-1 mouse	plasma	intravenous	1 mg/kg	–	9 h
Cc1ccc(N(c2ccc(NC(=O)CN(C)c3ccccc3N3CCCC3=O)cc2)C(C)C)cc1	male CD-1 mouse	plasma	oral	20 mg/kg	–	1.48 h
CC(C)(C)c1sc2ncnc(Oc3c(F)cccc3OC(F)(F)F)c2c1-c1ccc(Cl)cc1	mouse	plasma	intravenous	1 mg/kg	–	2.49 h
COC1=CC(c2ccc[nH]2)=N/C1=C\c1cc(Cc2ccc(OC(F)(F)F)cc2)c(C)[nH]1.Cl	male CD-1 mouse	liver	oral	40 mg/kg	single dose	58.3 h
Cc1ncsc1-c1ccc([C@H](C)NC(=O)[C@@H]2C[C@@H](O)CN2C(=O)[C@@H](NC(=O)CCc2ccc(C#Cc3ccc(C(=O)NCCCn4cc(-c5ccc6c(c5)CCN6C(=O)Cc5cccc(OC(F)(F)F)c5)c5c(N)ncnc54)cc3)cn2)C(C)(C)C)cc1	male C57BL/6 mouse	plasma	intravenous	1 mg/kg	–	4.6 h
COc1ccc(C[C@H](NC(=O)[C@H](C)NC(=O)CN2CCOCC2)C(=O)N[C@@H](Cc2ccccc2)C(=O)C2(C)CO2)cc1 (stereo in doubt)	mouse	plasma	oral	20 mg/kg	single dose	0.7 h
O=C1CCC(N2Cc3cc(C4CCN(Cc5ccccc5)CC4)ccc3C2=O)C(=O)N1 (centres unmarked)	male CD-1 mouse	plasma	intravenous	1 mg/kg	–	3.28 h
NCc1ccc(-c2nn(Cc3ccccc3)c3ccccc23)o1	male CD-1 mouse	plasma	oral	10 mg/kg	–	1.74 h
Cc1ccc(OCC(=O)N[C@@H](Cc2c[nH]c3ccccc23)C(=O)OC(C)C)cc1	male Sprague-Dawley mouse	plasma	intravenous	10 mg/kg	–	2.2 h
Cc1ncsc1-c1ccc([C@H](CC(=O)N2CCN(c3ccc(C#Cc4ccc(C(=O)N5CCC(n6cc(-c7ccc8c(c7)CCN8C(=O)Cc7cccc(OC(F)(F)F)c7)c7c(N)ncnc76)CC5)cc4)cn3)CC2)NC(=O)[C@@H]2C[C@@H](O)CN2C(=O)[C@@H](NC(=O)C2(F)CC2)C(C)(C)C)cc1	male C57BL/6 mouse	plasma	intravenous	1 mg/kg	–	7.3 h
CN(C)C(=O)c1cc2cnc(Nc3ccc(-c4ccc5c(=O)cc(N6CCOCC6)oc5c4)cc3)nc2n1C1CCCC1.Cl	BALB/c mouse	plasma	intravenous	2 mg/kg	–	2.8 h
COc1cc(C2C3=C(COC3=O)N(CCO)c3cc4c(cc32)CCC4)cc(OC)c1OC (centres unmarked)	female C57BL/6 mouse	plasma	intraperitoneal	50 mg/kg	–	5.2 h
CC1(CNc2nc(-c3cccs3)nc(Cl)c2-c2c(F)cc(N)cc2F)COC1	mouse	plasma	intraperitoneal	2.5 mg/kg	–	1.51 h
Cc1ncsc1-c1ccc([C@H](CC(=O)N2CC3(C2)CN(c2ccc(C#Cc4ccc(C(=O)N5CCC(n6cc(-c7ccc8c(c7)CCN8C(=O)Cc7cccc(OC(F)(F)F)c7)c7c(N)ncnc76)CC5)cc4)cn2)C3)NC(=O)[C@@H]2C[C@@H](O)CN2C(=O)[C@@H](NC(=O)C2(F)CC2)C(C)(C)C)cc1	male C57BL/6 mouse	plasma	intravenous	1 mg/kg	–	5.9 h
CC(C)C[C@@H]1CCO[C@@H]2[C@H](CN[C@@H]2C(=O)N[C@H]2[C@H]3O[C@H](SCC/C=C\[C@H]2C)[C@H](O)[C@@H](O)[C@H]3O)C1	mouse	plasma	intravenous	3 mg/kg	single dose	4.66 h
OCc1ccc(-c2nn(Cc3ccccc3)c3ccccc23)o1	male CD-1 mouse	plasma	oral	10 mg/kg	–	1.86 h
Cc1[nH]c(C)c(S(=O)(=O)Nc2ccc(C(F)(F)F)c(Cl)c2)c1C(=O)N1CCC(F)(F)C1	male CD-1 mouse	brain	intraperitoneal	40 mg/kg	–	3.65 h
NCc1ccc(-c2nn(Cc3ccncc3)c3ccccc23)o1	male CD-1 mouse	plasma	intraperitoneal	30 mg/kg	–	5.69 h
COC1=CC(c2ccc[nH]2)=N/C1=C\c1[nH]c(Cc2ccc(OC(F)(F)F)cc2)cc1Cc1ccc(OC(F)(F)F)cc1	male CD-1 mouse	liver	oral	40 mg/kg	single dose	7.62 h
Cc1ccc(C(C)C)cc1Oc1nccc(-c2c(-c3ccc(C(F)(F)F)cc3)ncn2C2CCN(CCO)CC2)n1	male C57BL/6 mouse	liver	intraperitoneal	10 mg/kg	–	3.1 h
Cc1cc(-c2ccnc3[nH]cc(F)c23)cc(F)c1[C@@]1(O)[C@H](C)CN(C2CCS(=O)(=O)CC2)C[C@@H]1C	male CD-1 mouse	plasma	intravenous	1 mg/kg	–	2.6 h
COCC(=O)N1CCc2[nH]c3c(Cl)c(Cl)ccc3c2[C@@H]1C	C57BL/6 mouse	blood	intravenous	1 mg/kg	–	0.653 h
